ChEMBL document CHEMBL5696442, “Discovery of type II inhibitors of TGFβ-activated kinase 1 (TAK1) and mitogen-activated protein kinase kinase kinase kinase 2 (MAP4K2)” (J Med Chem, 2015)

How the values were obtained:
[1] = target: T1, Ephrin type-B receptor 2 (Homo sapiens) (UniProt P29323); experiment: Inhibition of EphB2 ACT labeling site in human A-375 cells at 0.5 uM by KiNativ Profiling analysis relative to control; format: cell-based
T1 sequence (whole entry): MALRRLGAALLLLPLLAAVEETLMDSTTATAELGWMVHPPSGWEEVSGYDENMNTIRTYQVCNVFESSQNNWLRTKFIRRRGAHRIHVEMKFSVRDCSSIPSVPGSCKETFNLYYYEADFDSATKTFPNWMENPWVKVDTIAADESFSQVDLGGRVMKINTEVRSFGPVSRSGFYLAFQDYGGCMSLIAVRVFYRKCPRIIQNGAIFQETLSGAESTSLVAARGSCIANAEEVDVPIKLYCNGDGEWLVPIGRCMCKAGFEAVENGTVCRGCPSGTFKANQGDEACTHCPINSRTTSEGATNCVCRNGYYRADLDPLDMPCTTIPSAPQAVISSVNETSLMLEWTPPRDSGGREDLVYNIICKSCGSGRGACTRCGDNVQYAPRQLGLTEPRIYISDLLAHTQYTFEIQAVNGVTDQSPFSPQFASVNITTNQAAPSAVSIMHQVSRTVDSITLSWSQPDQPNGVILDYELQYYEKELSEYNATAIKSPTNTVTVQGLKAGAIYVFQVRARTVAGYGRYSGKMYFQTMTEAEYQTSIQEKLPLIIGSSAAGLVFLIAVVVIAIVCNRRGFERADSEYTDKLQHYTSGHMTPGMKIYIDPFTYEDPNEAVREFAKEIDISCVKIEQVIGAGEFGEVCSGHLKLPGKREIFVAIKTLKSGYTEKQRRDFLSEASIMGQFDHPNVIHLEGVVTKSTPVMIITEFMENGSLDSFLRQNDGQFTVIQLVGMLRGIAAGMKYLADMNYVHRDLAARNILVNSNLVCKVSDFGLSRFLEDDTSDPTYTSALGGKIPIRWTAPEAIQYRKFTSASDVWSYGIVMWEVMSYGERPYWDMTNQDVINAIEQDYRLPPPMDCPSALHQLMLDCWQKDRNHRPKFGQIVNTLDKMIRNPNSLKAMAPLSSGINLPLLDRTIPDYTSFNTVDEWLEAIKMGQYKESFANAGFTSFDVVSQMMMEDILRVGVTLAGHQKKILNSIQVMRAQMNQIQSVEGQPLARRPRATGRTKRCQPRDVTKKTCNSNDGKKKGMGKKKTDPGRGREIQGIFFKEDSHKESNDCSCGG
Summary of the method: (§1)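 Live A375 melanoma cells were treated with compound at 0.5 or 5 μM, then lysed. Lysates were labeled with a lysine-reactive ATP or ADP-biotin probe. The read-out was protection of each kinase probe-labeling site from labeling, relative to control.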

[2] = target: Mitogen-activated protein kinase kinase kinase 20 (Homo sapiens, UniProt Q9NYL2); experiment: Inhibition of ZAK Lys1 labeling site in human A-375 cells at 0.05 uM by KiNativ Profiling analysis relative to control; format: cell-based
[3] = target: Serine/threonine-protein kinase 24 (Homo sapiens) (UniProt Q9Y6E0); experiment: Inhibition of MST3 Lys2 labeling site harbouring DIKAANVLLSEHGEVK in human A-375 cells at 0.5 uM by KiNativ Profiling analysis relative to control; format: cell-based
[4] = target: DNA-PK/Ku70/Ku85 (Homo sapiens) (UniProt P78527+P12956+P13010); experiment: Inhibition of DNAPK ATP labeling site harbouring EHPFLVKGGEDLR in human A-375 cells at 0.5 uM by KiNativ Profiling analysis relative to control; format: cell-based; summary of the method: as §1
[5] = target: T2, Dual specificity mitogen-activated protein kinase kinase 5 (Homo sapiens) (UniProt Q13163); experiment: Inhibition of MAP2K5 Lys2 labeling site in human A-375 cells at 0.05 uM by KiNativ Profiling analysis relative to control; format: cell-based
T2 sequence (whole entry): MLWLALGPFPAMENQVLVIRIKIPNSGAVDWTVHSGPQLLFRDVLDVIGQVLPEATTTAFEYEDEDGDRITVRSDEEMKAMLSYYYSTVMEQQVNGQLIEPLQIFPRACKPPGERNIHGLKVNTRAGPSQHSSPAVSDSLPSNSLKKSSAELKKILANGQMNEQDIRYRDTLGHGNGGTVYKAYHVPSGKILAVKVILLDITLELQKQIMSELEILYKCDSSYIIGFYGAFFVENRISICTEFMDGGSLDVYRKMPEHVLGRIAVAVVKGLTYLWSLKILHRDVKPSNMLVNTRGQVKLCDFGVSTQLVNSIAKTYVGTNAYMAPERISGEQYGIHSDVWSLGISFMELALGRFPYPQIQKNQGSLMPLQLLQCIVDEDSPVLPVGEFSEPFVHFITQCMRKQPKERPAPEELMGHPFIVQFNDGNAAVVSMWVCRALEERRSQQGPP

[6] = target: Serine/threonine-protein kinase Nek6 (Homo sapiens) (UniProt Q9HC98); experiment: Inhibition of NEK6 Lys2 labeling site in human A-375 cells at 0.05 uM by KiNativ Profiling analysis relative to control; format: cell-based
[7] = target: Tyrosine-protein kinase Fer (Homo sapiens, UniProt P16591); experiment: Inhibition of FER ACT labeling site in human A-375 cells at 0.05 uM by KiNativ Profiling analysis relative to control; format: cell-based
Ephrin type-B receptor 2 = Ephrin type-B receptor 2 (Homo sapiens, UniProt P29323); experiment: Inhibition of EphB2 (unknown origin) ACT labeling site by KiNativ Profiling analysis
[8] = target: Ribosomal protein S6 kinase alpha-1 (Homo sapiens) (UniProt Q15418); experiment: Inhibition of RSK1 Protein Kinase Domain in human A-375 cells at 0.5 uM by KiNativ Profiling analysis relative to control; format: cell-based
Summary of the method: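 Live A375 melanoma cells treated with compound at 5 or 0.5 μM, then lysed. Lysate kinases were labeled with a lysine-reactive ATP or ADP-biotin probe. Inhibition was read as protection of labeling sites from the probe.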

[9] = target: Serine/threonine-protein kinase MARK2 (Homo sapiens) (UniProt Q7KZI7); experiment: Inhibition of MARK2 Lys2 labeling site harbouring FIVHRDLKAENLLLDADMNIK in human A-375 cells at 5 uM by KiNativ Profiling analysis relative to control; format: cell-based
[10] = target: Phosphatidylinositol 4,5-bisphosphate 3-kinase catalytic subunit beta isoform (Homo sapiens) (UniProt P42338); experiment: Inhibition of PIK3CB ATP labeling site in human A-375 cells at 0.5 uM by KiNativ Profiling analysis relative to control; format: cell-based
[11] = target: Protein kinase C beta type (Homo sapiens) (UniProt P05771); experiment: Inhibition of PKCb Lys2 labeling site in human A-375 cells at 0.5 uM by KiNativ Profiling analysis relative to control; format: cell-based
[12] = target: Serine/threonine-protein kinase 10 (Homo sapiens) (UniProt O94804); experiment: Inhibition of LOK Lys1 labeling site in human A-375 cells at 0.5 uM by KiNativ Profiling analysis relative to control; format: cell-based
MEF = experiment: Inhibition of TGF-beta induced p38 MAPK phosphorylation level in wild type mouse MEF cells incubated for 1 hr followed by TGF-beta stimulation by Western blot analysis; format: functional, cell-based; conditions: dose <= 500.0 nM

Chain of Mitogen-activated protein kinase kinase kinase 20 (Q9NYL2 2-800 limits assumed): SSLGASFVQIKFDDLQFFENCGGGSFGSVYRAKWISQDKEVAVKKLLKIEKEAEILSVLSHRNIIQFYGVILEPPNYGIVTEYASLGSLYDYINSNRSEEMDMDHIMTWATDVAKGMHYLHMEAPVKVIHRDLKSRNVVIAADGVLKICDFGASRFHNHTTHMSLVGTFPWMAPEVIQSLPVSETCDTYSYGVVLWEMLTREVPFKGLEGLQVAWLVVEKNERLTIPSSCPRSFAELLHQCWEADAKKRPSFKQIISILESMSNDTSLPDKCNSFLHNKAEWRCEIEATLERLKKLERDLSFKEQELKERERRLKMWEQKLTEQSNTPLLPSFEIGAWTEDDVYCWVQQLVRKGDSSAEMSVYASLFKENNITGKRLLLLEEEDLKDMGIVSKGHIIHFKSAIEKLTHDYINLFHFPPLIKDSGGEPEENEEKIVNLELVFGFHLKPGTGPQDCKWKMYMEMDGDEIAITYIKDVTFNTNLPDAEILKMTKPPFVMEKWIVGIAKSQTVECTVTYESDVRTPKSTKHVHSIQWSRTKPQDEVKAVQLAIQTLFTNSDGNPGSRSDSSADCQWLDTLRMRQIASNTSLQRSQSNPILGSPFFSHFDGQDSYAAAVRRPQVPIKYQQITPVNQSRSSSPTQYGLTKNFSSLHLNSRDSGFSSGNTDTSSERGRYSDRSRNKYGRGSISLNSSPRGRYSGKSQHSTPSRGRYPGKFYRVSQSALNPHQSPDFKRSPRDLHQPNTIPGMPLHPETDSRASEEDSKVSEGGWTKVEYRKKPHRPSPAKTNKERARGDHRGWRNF
Chain of Ribosomal protein S6 kinase alpha-1 (Homo sapiens) (Q15418 whole entry, the tested form may be a part): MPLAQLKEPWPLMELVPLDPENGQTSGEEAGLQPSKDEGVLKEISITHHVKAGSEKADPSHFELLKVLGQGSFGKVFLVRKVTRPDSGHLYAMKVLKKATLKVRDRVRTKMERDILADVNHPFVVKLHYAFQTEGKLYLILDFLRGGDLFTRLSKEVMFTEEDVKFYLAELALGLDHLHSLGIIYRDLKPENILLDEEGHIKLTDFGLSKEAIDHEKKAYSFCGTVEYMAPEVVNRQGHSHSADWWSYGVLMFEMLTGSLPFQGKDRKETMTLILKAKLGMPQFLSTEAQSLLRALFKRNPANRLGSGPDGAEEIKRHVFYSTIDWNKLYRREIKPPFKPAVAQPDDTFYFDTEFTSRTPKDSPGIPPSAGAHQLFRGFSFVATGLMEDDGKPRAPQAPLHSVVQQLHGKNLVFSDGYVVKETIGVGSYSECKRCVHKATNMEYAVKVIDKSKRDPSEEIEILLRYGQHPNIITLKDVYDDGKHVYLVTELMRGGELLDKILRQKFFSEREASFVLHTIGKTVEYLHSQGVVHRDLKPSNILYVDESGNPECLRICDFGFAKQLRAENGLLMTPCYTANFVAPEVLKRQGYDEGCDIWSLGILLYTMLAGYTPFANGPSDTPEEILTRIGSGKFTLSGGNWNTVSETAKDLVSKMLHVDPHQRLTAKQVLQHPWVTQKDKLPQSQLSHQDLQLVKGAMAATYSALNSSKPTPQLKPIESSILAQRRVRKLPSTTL
Chain of Protein kinase C beta type (Homo sapiens) (P05771 2-671 limits assumed): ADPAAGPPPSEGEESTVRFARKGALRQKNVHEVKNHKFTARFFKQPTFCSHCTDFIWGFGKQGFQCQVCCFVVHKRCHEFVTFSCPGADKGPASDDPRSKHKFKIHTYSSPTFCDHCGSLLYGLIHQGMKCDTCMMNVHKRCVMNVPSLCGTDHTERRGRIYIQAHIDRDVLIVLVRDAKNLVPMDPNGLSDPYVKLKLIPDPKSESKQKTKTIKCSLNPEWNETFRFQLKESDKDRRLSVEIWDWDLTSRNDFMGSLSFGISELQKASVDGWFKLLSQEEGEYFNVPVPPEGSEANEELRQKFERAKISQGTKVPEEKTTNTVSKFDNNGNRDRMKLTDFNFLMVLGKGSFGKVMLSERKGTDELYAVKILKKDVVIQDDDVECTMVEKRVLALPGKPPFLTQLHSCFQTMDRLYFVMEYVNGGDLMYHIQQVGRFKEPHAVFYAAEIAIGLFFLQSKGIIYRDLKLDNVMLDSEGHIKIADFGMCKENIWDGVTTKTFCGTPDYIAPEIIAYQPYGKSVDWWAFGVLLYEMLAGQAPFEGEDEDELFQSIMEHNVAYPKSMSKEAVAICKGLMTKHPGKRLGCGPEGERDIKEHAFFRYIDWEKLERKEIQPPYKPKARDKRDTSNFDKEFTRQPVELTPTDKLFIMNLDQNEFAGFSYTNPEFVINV
Chain of Serine/threonine-protein kinase 10 (Homo sapiens) (O94804 whole entry, looked up): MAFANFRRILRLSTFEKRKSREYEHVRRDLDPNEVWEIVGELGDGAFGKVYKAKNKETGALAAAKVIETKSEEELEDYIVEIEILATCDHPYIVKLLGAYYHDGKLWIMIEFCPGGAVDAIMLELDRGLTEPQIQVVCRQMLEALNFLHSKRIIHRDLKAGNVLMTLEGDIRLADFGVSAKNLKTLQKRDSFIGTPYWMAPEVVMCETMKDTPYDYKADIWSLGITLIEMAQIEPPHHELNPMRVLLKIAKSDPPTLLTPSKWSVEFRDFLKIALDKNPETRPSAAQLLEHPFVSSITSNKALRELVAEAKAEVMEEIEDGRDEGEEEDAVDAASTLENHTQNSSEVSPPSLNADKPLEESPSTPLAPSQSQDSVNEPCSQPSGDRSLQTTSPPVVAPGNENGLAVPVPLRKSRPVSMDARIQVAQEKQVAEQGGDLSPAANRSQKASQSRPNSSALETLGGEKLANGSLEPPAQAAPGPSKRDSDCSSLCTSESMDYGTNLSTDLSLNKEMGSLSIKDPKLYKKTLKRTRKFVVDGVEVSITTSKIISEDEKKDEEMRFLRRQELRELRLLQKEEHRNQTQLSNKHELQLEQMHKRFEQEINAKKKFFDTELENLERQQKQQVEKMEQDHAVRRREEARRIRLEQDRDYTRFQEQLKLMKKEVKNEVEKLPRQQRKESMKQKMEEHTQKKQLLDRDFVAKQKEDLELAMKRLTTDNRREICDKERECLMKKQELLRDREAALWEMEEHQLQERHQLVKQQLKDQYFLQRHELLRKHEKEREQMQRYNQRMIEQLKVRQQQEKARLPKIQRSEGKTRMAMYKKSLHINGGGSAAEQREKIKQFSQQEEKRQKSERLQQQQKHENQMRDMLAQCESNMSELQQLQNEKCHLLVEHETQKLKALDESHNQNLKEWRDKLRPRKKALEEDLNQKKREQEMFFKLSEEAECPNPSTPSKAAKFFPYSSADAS
Chain of Phosphatidylinositol 4,5-bisphosphate 3-kinase catalytic subunit beta isoform (Homo sapiens) (P42338 whole entry, looked up, canonical isoform): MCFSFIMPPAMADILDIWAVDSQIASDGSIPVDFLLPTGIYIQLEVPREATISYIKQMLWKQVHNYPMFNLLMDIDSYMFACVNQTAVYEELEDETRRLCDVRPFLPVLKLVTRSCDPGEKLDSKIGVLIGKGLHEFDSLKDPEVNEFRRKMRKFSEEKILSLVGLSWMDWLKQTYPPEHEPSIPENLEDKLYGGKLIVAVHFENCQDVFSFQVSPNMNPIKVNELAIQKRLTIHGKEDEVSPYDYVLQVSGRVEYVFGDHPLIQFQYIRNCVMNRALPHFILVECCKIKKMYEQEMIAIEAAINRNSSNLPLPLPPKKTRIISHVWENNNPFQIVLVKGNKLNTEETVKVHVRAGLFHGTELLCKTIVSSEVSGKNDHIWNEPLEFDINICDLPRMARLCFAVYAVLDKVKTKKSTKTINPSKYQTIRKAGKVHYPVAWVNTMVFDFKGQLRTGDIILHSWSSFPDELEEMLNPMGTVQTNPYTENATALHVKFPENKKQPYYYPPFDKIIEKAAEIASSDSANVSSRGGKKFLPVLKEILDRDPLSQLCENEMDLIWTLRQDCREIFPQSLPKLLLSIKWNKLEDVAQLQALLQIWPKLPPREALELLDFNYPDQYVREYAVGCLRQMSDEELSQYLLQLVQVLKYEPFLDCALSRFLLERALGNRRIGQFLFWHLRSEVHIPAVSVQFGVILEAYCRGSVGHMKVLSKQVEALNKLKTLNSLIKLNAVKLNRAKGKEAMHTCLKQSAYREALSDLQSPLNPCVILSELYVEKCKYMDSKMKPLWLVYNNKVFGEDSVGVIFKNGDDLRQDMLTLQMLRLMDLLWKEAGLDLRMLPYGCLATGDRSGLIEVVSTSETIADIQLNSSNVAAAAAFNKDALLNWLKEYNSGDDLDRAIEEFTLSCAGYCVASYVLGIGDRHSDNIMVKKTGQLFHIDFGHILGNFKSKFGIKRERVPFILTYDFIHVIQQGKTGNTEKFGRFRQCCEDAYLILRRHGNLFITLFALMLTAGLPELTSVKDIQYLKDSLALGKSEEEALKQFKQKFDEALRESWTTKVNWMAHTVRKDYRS
Chain of Serine/threonine-protein kinase 24 (Homo sapiens) (Q9Y6E0 whole entry, looked up): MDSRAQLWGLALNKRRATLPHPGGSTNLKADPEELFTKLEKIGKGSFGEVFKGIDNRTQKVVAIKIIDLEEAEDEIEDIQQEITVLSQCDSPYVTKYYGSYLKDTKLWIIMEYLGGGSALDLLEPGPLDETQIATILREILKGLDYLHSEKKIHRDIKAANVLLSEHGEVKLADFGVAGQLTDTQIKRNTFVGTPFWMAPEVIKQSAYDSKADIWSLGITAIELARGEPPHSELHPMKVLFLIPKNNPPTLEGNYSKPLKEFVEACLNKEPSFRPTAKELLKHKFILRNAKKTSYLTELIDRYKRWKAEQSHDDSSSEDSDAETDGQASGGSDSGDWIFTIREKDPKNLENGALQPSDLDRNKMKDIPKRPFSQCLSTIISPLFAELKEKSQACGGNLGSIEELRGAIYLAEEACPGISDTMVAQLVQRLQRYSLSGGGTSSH
Chain of Serine/threonine-protein kinase Nek6 (Homo sapiens) (Q9HC98 whole entry): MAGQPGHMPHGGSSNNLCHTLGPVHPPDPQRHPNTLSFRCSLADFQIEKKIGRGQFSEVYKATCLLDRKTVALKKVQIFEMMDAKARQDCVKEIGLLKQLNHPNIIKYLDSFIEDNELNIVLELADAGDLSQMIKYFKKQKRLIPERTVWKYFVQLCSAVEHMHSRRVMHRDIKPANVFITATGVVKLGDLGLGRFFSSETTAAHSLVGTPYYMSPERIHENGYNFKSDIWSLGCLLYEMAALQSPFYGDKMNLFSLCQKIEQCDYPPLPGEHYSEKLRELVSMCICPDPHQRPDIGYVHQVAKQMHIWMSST

| SMILES | inhibition [1] | inhibition [2] | inhibition [3] | inhibition [4] | inhibition [5] | inhibition [6] | inhibition [7] | IC50 (Ephrin type-B receptor 2) | inhibition [8] | inhibition [9] | inhibition [10] | inhibition [11] | inhibition [12] | inhibition (MEF) |
| --- | --- | --- | --- | --- | --- | --- | --- | --- | --- | --- | --- | --- | --- | --- |
| CCN1CCN(Cc2ccc(NC(=O)c3ccc(C)c(Oc4ccnc5[nH]ccc45)c3)cc2C(F)(F)F)CC1 | -2.2% | 74.1% | 1.6% | 3.2% | 19.1% | 10.6% | 62% | 672 nM | 0.9% | 12.9% | 8.8% | 65% | 71.7% |  |
| CNc1cc(Oc2cc(C(=O)Nc3cc(-n4cnc(C)c4)cc(C(F)(F)F)c3)ccc2C)ncn1 |  |  |  |  |  |  |  |  |  |  |  |  |  | Dose-Dependent Effect |
| CNc1cc(Oc2cc(C(=O)Nc3cc(N4CCN(C)CC4)cc(C(F)(F)F)c3)ccc2C)ncn1 |  |  |  |  |  |  |  |  |  |  |  |  |  | Dose-Dependent Effect |
| CCN1CCN(Cc2ccc(NC(=O)c3ccc(C)c(/C=C/c4cnc5[nH]ccc5c4OC)c3)cc2C(F)(F)F)CC1 | 55.5% | 80.5% | 0.2% | 13.8% | -5.6% | 5.8% | -9.9% | 75 nM | 3.2% | 24.6% | 37.6% | 48.2% | 60.7% |  |
